Source: ChEMBL document CHEMBL1764951, “Synthesis of a new 4-aza-2,3-didehydropodophyllotoxin analogues as potent cytotoxic and antimitotic agents” (2011)
Counter-ions that a name gives are not always drawn. Active and inactive are the calls of the source. The rule behind the calls is not given here.

Key:
MCF7 = experiment: Cytotoxicity against human MCF7 cells after 48 hrs by sulforhodamine B based ELISA; format: functional; conditions: MCF7, 48 h
Method in brief: (§1)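 Lines were grown in DMEM with 10% FBS and 2 mM L-glutamine, plated at densities set by doubling time, and held 24 h at 37 °C, 5% CO2. Drugs were tested at 0.1, 1, 10 and 100 µM in triplicate wells for 48 h. Cells were fixed with cold TCA (10% final) for 60 min at 4 °C, stained 20 min with 0.4% SRB in 1% acetic acid, and eluted with 10 mM Tris base. A540 was read with a 690 nm reference. GI50 came from [(Ti−Tz)/(C−Tz)]×100 = 50; runs were repeated three times.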

Tubulin (Homo sapiens) [1] = molecular target: T1, Tubulin (Homo sapiens) (UniProt P68371+Q9H4B7+P0DPH7+P68366+Q13509+Q71U36+P04350+Q3ZCM7+P07437+P68363+Q9BQE3+Q6PEY2+Q13885+Q9BVA1+Q9BUF5); experiment: Inhibition of tubulin polymerization in human A549 cells assessed as disrupted microtubule organization at 1 uM after 48 hrs by immunohistochemistry; format: cell-based
Method in brief: (§2)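 A-549 cells on glass coverslips were treated 48 h with compound at 5 µM or podophyllotoxin at 1 µM. They were fixed in 3% paraformaldehyde/0.02% glutaraldehyde in PBS, permeabilized in −20 °C methanol, and blocked 1 h in 1% BSA. Staining used a mouse monoclonal anti-tubulin antibody and an FITC-conjugated secondary. Microtubule network integrity was assessed by confocal microscopy.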

A549 [2] = experiment: Cell cycle arrest in human A549 cells assessed as accumulation at G2/M phase at 1 uM after 48 hrs using propidium iodide staining by flow cytometry (reference value: 23.1%); format: functional
Tubulin (Homo sapiens) [3] = molecular target: T1, Tubulin (Homo sapiens); experiment: Inhibition of tubulin polymerization in human A549 cells assessed as disrupted microtubule organization at 5 uM after 48 hrs by immunohistochemistry; format: cell-based; method in brief: as §2
A549 [4] = experiment: Cell cycle arrest in human A549 cells assessed as accumulation at G1 phase at 1 uM after 48 hrs using propidium iodide staining by flow cytometry (reference value: 71.6%); format: functional
A549 [5] = experiment: Induction of apoptosis in human A549 cells assessed as activation of caspase 3 at 1 uM after 48 hrs by fluorimetric assay relative to control; format: functional
Method in brief: (§3)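 A-549 cells in 6-well plates at 60–80% confluence were given compound at 5 µM, with podophyllotoxin at 1 µM as the positive control. The methods give 24 h incubation; the legend gives 48 h. Cells were scraped, lysed by syringe in lysis buffer on ice 10–20 min, and spun at 13,200 rpm for 20 min at 4 °C. The supernatant was assayed fluorimetrically with an AMC-conjugated caspase-3 substrate. Values are the mean ± SD of two experiments, each in triplicate.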

[6] = Inhibition of tubulin polymerization at 3 uM after 1 hr fluorescence analysis relative to control
Method in brief: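 The cell-free fluorescence kit assay used PEM buffer, 1 mM GTP and compound at 3 µM final. Polymerization was followed as reporter incorporation into microtubules, read at 460 nm emission for 1 h at 37 °C, with podophyllotoxin as the positive control. Percent inhibition was expressed relative to the untreated control.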

A549 [7] = experiment: Cell cycle arrest in human A549 cells assessed as accumulation at S phase at 1 uM after 48 hrs using propidium iodide staining by flow cytometry (reference value: 5.2%); format: functional
COLO 205 = experiment: Cytotoxicity against human COLO205 cells after 48 hrs by sulforhodamine B based ELISA; format: functional; conditions: COLO 205, 48 h; method in brief: as §1
A2780 = experiment: Cytotoxicity against human A2780 cells after 48 hrs by sulforhodamine B based ELISA; format: functional; conditions: A2780, 48 h; method in brief: as §1
KB = experiment: Cytotoxicity against human KB cells after 48 hrs by sulforhodamine B based ELISA; format: functional; method in brief: as §1
A549 [8] = experiment: Induction of apoptosis in human A549 cells assessed as activation of caspase 3 at 5 uM after 48 hrs by fluorimetric assay relative to control; format: functional; method in brief: as §3
A549 [9] = experiment: Cytotoxicity against human A549 cells after 48 hrs by sulforhodamine B based ELISA; format: functional; conditions: A549, 48 h; method in brief: as §1
A549 [10] = experiment: Cell cycle arrest in human A549 cells assessed as accumulation at S phase at 10 uM after 48 hrs using propidium iodide staining by flow cytometry (reference value: 5.2%); format: functional
A549 [11] = experiment: Cell cycle arrest in human A549 cells assessed as accumulation at G1 phase at 10 uM after 48 hrs using propidium iodide staining by flow cytometry (reference value: 71.6%); format: functional
A549 [12] = experiment: Cell cycle arrest in human A549 cells assessed as accumulation at G2/M phase at 10 uM after 48 hrs using propidium iodide staining by flow cytometry (reference value: 23.1%); format: functional

Compound	GI50 (MCF7) [nM]	GI50 (COLO 205) [nM]	GI50 (A2780) [nM]	GI50 (KB) [nM]	GI50 (A549 [9]) [nM]	further results
COc1ccc(C2C3=C(COC3=O)Nc3ccc4nn[nH]c4c32)c(F)c1 (stereo not drawn)	< 100					
COc1cc([C@@H]2c3cc4c(cc3[C@H](O)[C@H]3COC(=O)[C@H]23)OCO4)cc(OC)c1OC [PODOFILOX]						inhibition (Tubulin (Homo sapiens) [1]): Active; Activity (A549 [2]): 61.5%; inhibition (Tubulin (Homo sapiens) [3]): Active; Activity (A549 [4]): 31.4%; fold change (FC) (A549 [5]): 4; inhibition [6]: 80.7%; Activity (A549 [7]): 7.1%
COc1cc(C2C3=C(COC3=O)Nc3ccc4cn[nH]c4c32)ccc1O (stereo not drawn)	2000	2000				
COc1cc(C2C3=C(COC3=O)Nc3ccc4ncsc4c32)cc(OC)c1OC (stereo not drawn)		2500	2300	2100	2400	inhibition (Tubulin (Homo sapiens) [1]): Active; fold change (FC) (A549 [8]): 2; inhibition (Tubulin (Homo sapiens) [3]): Active; Activity (A549 [10]): 4.4%; inhibition [6]: 49.4%; Activity (A549 [11]): 42.4%; Activity (A549 [12]): 53.1%
COc1ccc(C2C3=C(COC3=O)Nc3ccc4cc[nH]c4c32)cc1O (stereo not drawn)	2900	190	2700	2200	2300	
COc1ccc(C2C3=C(COC3=O)Nc3onc(-c4ccc(Cl)cc4)c32)cc1O (stereo not drawn)				2700		
COc1ccc(C2C3=C(COC3=O)Nc3ccc4cn[nH]c4c32)cc1O (stereo not drawn)		2600				
COc1cc(C2C3=C(COC3=O)Nc3ccc4cc[nH]c4c32)cc(OC)c1OC (stereo not drawn)		2300	2700	2000	2400	
COc1ccc(C2C3=C(COC3=O)Nc3ccc4nc(S)[nH]c4c32)cc1O (stereo not drawn)	2700					
COc1cc(C2C3=C(COC3=O)Nc3ccc4cc[nH]c4c32)ccc1F (stereo not drawn)	2100		2300	170	2200	
COc1nc2c(c(OC)n1)C(c1ccc(F)c(OC)c1)C1=C(COC1=O)N2 (stereo not drawn)				2200	2600	
COc1cc(C2C3=C(COC3=O)Nc3ccc4cc(C)[nH]c4c32)cc(OC)c1OC (stereo not drawn)				2000		
COc1cc([C@@H]2c3cc4c(cc3[C@@H](O[C@@H]3O[C@@H]5CO[C@@H](C)O[C@H]5[C@H](O)[C@H]3O)[C@H]3COC(=O)[C@H]23)OCO4)cc(OC)c1O [ETOPOSIDE]	2100	130	1300	300	3080	
COc1cc(C2C3=C(COC3=O)Nc3ccc4nn[nH]c4c32)cc(OC)c1OC (stereo not drawn)				2900		
COc1cc(C2C3=C(COC3=O)Nc3ccc4nc(C)sc4c32)ccc1[N+](=O)[O-] (stereo not drawn)	150					
COc1cc(C2C3=C(COC3=O)Nc3ccc4cc[nH]c4c32)ccc1O (stereo not drawn)	2300	2500				
COc1cc(C2C3=C(COC3=O)Nc3ccc4cn[nH]c4c32)ccc1F (stereo not drawn)	2700				2300	
COc1cc(C2C3=C(COC3=O)Nc3ccc4cc(C)[nH]c4c32)ccc1F (stereo not drawn)	2600		2400		2100	inhibition (Tubulin (Homo sapiens) [1]): Active; fold change (FC) (A549 [8]): 2; inhibition (Tubulin (Homo sapiens) [3]): Active; Activity (A549 [10]): 8.8%; inhibition [6]: 45.3%; Activity (A549 [11]): 35.4%; Activity (A549 [12]): 55.6%
COc1cccc2c1C(=O)c1c(O)c3c(c(O)c1C2=O)C[C@@](O)(C(=O)CO)C[C@@H]3O[C@H]1C[C@H](N)[C@H](O)[C@H](C)O1 [DOXORUBICIN HYDROCHLORIDE]	130	< 100	< 100	130	< 100	
COc1ccc(C2C3=C(COC3=O)Nc3ccc4cc[nH]c4c32)cc1[N+](=O)[O-] (stereo not drawn)		2400				
COc1ccc(C2C3=C(COC3=O)Nc3ccc4cc(C)[nH]c4c32)c(F)c1 (stereo not drawn)	< 100	2700	2300	2200		
COc1cc(C2C3=C(COC3=O)Nc3c2cc(OC)c(OC)c3OC)ccc1O (stereo not drawn)	2900					
COc1nc2c(c(OC)n1)C(c1cc(OC)c(OC)c(OC)c1)C1=C(COC1=O)N2 (stereo not drawn)	2400	160		170	2100	inhibition (Tubulin (Homo sapiens) [1]): Active; fold change (FC) (A549 [8]): 2; inhibition (Tubulin (Homo sapiens) [3]): Active; Activity (A549 [10]): 12.7%; inhibition [6]: 63.7%; Activity (A549 [11]): 38.9%; Activity (A549 [12]): 48.2%
